Assay results from article PMC3053384 (Pediatric blood & cancer, 2010).
Read-outs that look alike come from different tables or passages of the source. Marks after values point to notes of the source that are not given here.

How the values were obtained:
[1] = tested on: Ewing sarcoma, Wilms tumor, glioblastoma, rhabdoid tumor and acute lymphoblastic leukemia xenografts; conditions: cited from earlier work
[2] = tested on: recurrent or refractory solid tumors; test: Pediatric phase 1 trial: tumor response; format: in vivo, human
In short: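 Children with recurrent or refractory solid tumors received the test compound as a 1-hour IV infusion on days 1, 8 and 15 of each 28-day course, at 5, 7, 9 or 12 mg/m2/dose. The compound was diluted in 5% dextrose in water to a final ≤ 150 μg/mL. Patients with haematologic DLT continued at the next lower dose level. Radiographic response was assessed by NCI RECIST.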

[3] = Pediatric phase 1 trial: toxicity, DLT and MTD; format: in vivo, human; conditions: for No. of patients with DLT: first course; for No. of courses with Grade 3 Anemia / No. of courses with Grade 3 Lymphopenia / No. of courses with Grade 3 Neutropenia / No. of courses with Grade 3 Thrombocytopenia / No. of courses with Grade 4 Anemia / No. of courses with Grade 4 Lymphopenia / No. of courses with Grade 4 Thrombocytopenia / No. of courses with Grade 4 Neutropenia: independent of frequency or attribution; for No. of courses with Grade 4 Neutropenia: dose-limiting
[4] = cited from earlier work
[5] = Pediatric phase 1 trial: plasma pharmacokinetics after first dose; design: species or system human; conditions: in vivo
[6] = target: kinesin spindle protein (KSP/HsEg5); conditions: read-out: binding constant, Ki; cited from earlier work
[7] = tested on: adult tumors (breast, ovarian and other cancers); conditions: 18 mg/m^2 once every 21 days; cited from earlier work
[8] = 12 mg/m^2 dose level, of 6 evaluable
[9] = Course 1 (19 courses), non-dose-limiting, related to protocol therapy
[10] = Courses 2-7 (15 courses), non-dose-limiting, related to protocol therapy

## Cc1ccc(C(=O)N(CCCN)[C@@H](c2nc3cc(Cl)ccc3c(=O)n2Cc2ccccc2)C(C)C)cc1 [ispinesib, Ispinesib]
[1]
  in vivo anti-tumor activity: high level of in vivo anti-tumor activity
[2]; 7 mg/m^2 dose level, ependymoblastoma
  complete courses of therapy with stable disease: 7 courses
[2]; 9 mg/m^2 dose level, alveolar soft part sarcoma
  complete courses of therapy with stable disease: 5 courses
[2]; 12 mg/m^2 dose level, anaplastic astrocytoma
  complete courses of therapy with stable disease: 4 courses
[2]; 24 pediatric patients evaluable for response
  objective tumor responses: no objective tumor responses
[3]; 5 mg/m^2/dose, 3 evaluable patients
  No. of patients with DLT: 0
[3]; 9 mg/m^2/dose, 6 evaluable patients
  No. of patients with DLT: 1
[3]; 12 mg/m^2/dose, 6 evaluable patients
  No. of patients with DLT: 3
[3]; [8]
  patients with dose-limiting hyperbilirubinemia (grade 3): 1/6
  patients with dose-limiting neutropenia (grade 4): 2/6
[3]; 9 vs 7 mg/m^2/dose
  pediatric MTD higher than recommended adult phase II dose: ~30%
[3]; Course 1 (19 courses)
  No. of courses with Grade 3 Anemia: 1
  No. of courses with Grade 3 Lymphopenia: 2
  No. of courses with Grade 3 Neutropenia: 5
  No. of courses with Grade 3 Thrombocytopenia: 1
  No. of courses with Grade 4 Anemia: 0
  No. of courses with Grade 4 Lymphopenia: 1
  No. of courses with Grade 4 Thrombocytopenia: 0
  No. of courses with Grade 4 Neutropenia: 3 ^*
[3]; [9]
  No. of courses with ALT toxicity, Grade 3: 1
  No. of courses with ALT toxicity, Grades 1 and 2: 3
  No. of courses with AST toxicity, Grade 3: 1
  No. of courses with AST toxicity, Grades 1 and 2: 2
  No. of courses with Alkaline phosphatase toxicity, Grade 3: 0
  No. of courses with Alkaline phosphatase toxicity, Grades 1 and 2: 2
  No. of courses with Constipation, Grade 3: 0
  No. of courses with Constipation, Grades 1 and 2: 2
  No. of courses with Diarrhea, Grade 3: 0
  No. of courses with Diarrhea, Grades 1 and 2: 2
  No. of courses with Electrolyte abnormality, Grade 3: 0
  No. of courses with Electrolyte abnormality, Grades 1 and 2: 4
  No. of courses with Fatigue, Grade 3: 0
  No. of courses with Fatigue, Grades 1 and 2: 3
  No. of courses with Hyperbilirubinemia, Grade 3: 1
  No. of courses with Hyperbilirubinemia, Grades 1 and 2: 1
  No. of courses with Hypoalbuminemia, Grade 3: 0
  No. of courses with Hypoalbuminemia, Grades 1 and 2: 3
  No. of courses with Nausea, Grade 3: 0
  No. of courses with Nausea, Grades 1 and 2: 4
  No. of courses with Vomiting, Grade 3: 0
  No. of courses with Vomiting, Grades 1 and 2: 3
[3]; Courses 2-7 (15 courses)
  No. of courses with Grade 3 Anemia: 0
  No. of courses with Grade 3 Lymphopenia: 2
  No. of courses with Grade 3 Neutropenia: 1
  No. of courses with Grade 3 Thrombocytopenia: 0
  No. of courses with Grade 4 Anemia: 0
  No. of courses with Grade 4 Lymphopenia: 0
  No. of courses with Grade 4 Thrombocytopenia: 0
  No. of courses with Grade 4 Neutropenia: 1 ^*
[3]; [10]
  No. of courses with ALT toxicity, Grades 1 and 2: 0
  No. of courses with AST toxicity, Grades 1 and 2: 0
  No. of courses with Alkaline phosphatase toxicity, Grades 1 and 2: 0
  No. of courses with Constipation, Grades 1 and 2: 0
  No. of courses with Diarrhea, Grades 1 and 2: 0
  No. of courses with Electrolyte abnormality, Grades 1 and 2: 0
  No. of courses with Fatigue, Grades 1 and 2: 1
  No. of courses with Hyperbilirubinemia, Grades 1 and 2: 0
  No. of courses with Hypoalbuminemia, Grades 1 and 2: 0
  No. of courses with Nausea, Grades 1 and 2: 1
  No. of courses with Vomiting, Grades 1 and 2: 1
[3]; children with solid tumors, 1-hour iv infusion weekly x 3 every 28 days
  maximum tolerated dose (MTD) and recommended phase II dose: 9 mg/m^2/dose
[3]; pediatric patients
  primary dose-limiting adverse events: neutropenia and hepatotoxicity
  reversibility of neutropenia: rapidly reversible
[3]; pediatric patients, 9 mg/m^2/dose weekly x 3 every 28 days
  tolerability: well tolerated
[3]; pediatric patients, 5-12 mg/m^2/dose weekly x 3 every 28 days
  tolerability: generally well tolerated
[4]; adult patients with breast cancer, day 1 and day 15 every 28 days
  maximum tolerated dose (MTD): 12 mg/m^2
[4]; adult patients with solid tumors, day 1, 2 and 3 every 21 days
  maximum tolerated dose (MTD): 6 mg/m^2
[4]; adult patients with solid tumors, weekly x 3 every 28 days
  maximum tolerated dose (MTD): 7 mg/m^2/dose
[4]; adults with acute leukemia, days 1, 2 and 3 every 21 days
  maximum tolerated dose (MTD): 10 mg/m^2/dose
[4]; adults, weekly x 3 every 28 days
  recommended adult phase II dose: 7 mg/m^2/dose
[5]; human
  dose dependence of terminal t1/2: independent of dose
  volume of distribution at steady state (Vss), median: 84 L/m^2
  volume of distribution at steady state (Vss), range: 23-193 L/m^2
[5]; human, 5 mg/m2
  Clearance: 5.3 L/hr/m^2
[5]; human, 5 mg/m2, Cmax
  Cmax: 145 ng/mL
[5]; human, 5 mg/m2, t1/2
  half-life: 9 h
[5]; human, 7 mg/m2, t1/2
  half-life: 14 h
[5]; human, 12 mg/m2
  Clearance: 13.5 L/hr/m^2
  Vss: 193 L/m^2
[5]; human, 12 mg/m2, Cmax
  Cmax: 149 ng/mL
[5]; human, 12 mg/m2, t1/2
  half-life: 13 h
[5]; human, iv, 5 mg/m2, Cmax
  Cmax: 86 ng/mL
[5]; human, iv, 5 mg/m2, t1/2
  half-life: 44 h
[5]; human, iv, 7 mg/m2, Cmax
  Cmax: 244 ng/mL
[5]; human, iv, 7 mg/m2, t1/2
  half-life: 32 h
[5]; human, iv, 12 mg/m2, Cmax
  Cmax: 204 ng/mL
[5]; human, iv, 12 mg/m2, t1/2
  half-life: 8 h
[5]; human, terminal elimination half-life (t1/2), median
  half-life: 16 h
[5]; human, terminal elimination half-life (t1/2), range
  half-life: 8 to 44 h
[5]; 5 mg/m2
  Clearance: 3.0 L/hr/m^2
[5]; 7 mg/m2
  Clearance: 1.2 L/hr/m^2
  Vss: 51 L/m^2
[5]; 12 mg/m2
  Clearance: 7.1 L/hr/m^2
  Vss: 83 L/m^2
[6]
  Ki: 600 pM
[7]
  activity in other adult tumor indications: No significant activity
